Here are results for one molecule from ChEMBL document CHEMBL3826951, “Discovery of Benzocycloalkane Derivatives Efficiently Blocking Bacterial Virulence for the Treatment of Methicillin-Resistant S. aureus (MRSA) Infections by Targeting Diapophytoene Desaturase (CrtN)” (J Med Chem, 2016).

The subject of data set [1] is Staphylococcus aureus. Put plainly: Effect on methicillin-resistant Staphylococcus aureus USA300 LAC growth at 0.2 mM after overnight incubation by plate reader method. The data set is classed as organism-based. To be noted: 200 µM. An outline of the steps:
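DMSO stock (20 mM) diluted in TSB to final 0.2 or 0.05 mM, overlaid with paraffin, pre-warmed 4 h at 37 °C. Overnight cultures adjusted to OD600 ~1.0 and inoculated to final OD600 ≈ 0.05. DMSO-matched growth controls. Incubated overnight at 37 °C; OD600 read every 30 min.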

The subject of data set [2] is Staphylococcus aureus. Put plainly: Sensitization of Staphylococcus aureus Newman to H2O2-induced killing assessed as cell survival at 1 uM pre-incubated for 24 hrs before H2O2 exposure for 30 mins by serial dilution method (reference value: 30.43%). The data set is classed as functional.
For data set [3], the system named is Staphylococcus aureus. Put plainly: Sensitization of methicillin-resistant Staphylococcus aureus USA300 LAC to H2O2-induced killing assessed as cell survival at 1 uM pre-incubated for 24 hrs before H2O2 exposure for 30 mins by serial dilution method (reference value: 15.83%). The data set is classed as functional.
The test system of data set [4] is Staphylococcus aureus. Put plainly: Sensitization of methicillin-resistant Staphylococcus aureus USA300 LAC to human whole blood assessed as cell survival at 1 uM after 6 hrs by serial dilution method (reference value: 12.17%). It counts as functional. Particulars: LAC USA300, 6 h.
Data set [5] has as its system Staphylococcus aureus. In words: Attenuation of Staphylococcus aureus Newman virulence in BALB/c mouse systemic infection model assessed as decrease in bacterial survival in kidney at 50 mg/kg, ip administered every 12 hrs for 108 hrs followed by bacterial challenge after first 12 hrs of compound dosing measured 5 days post infection. The data set is classed as functional. An outline of the steps:
(§1)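 Abscess model in female BALB/c mice, 6-8 weeks old. Dosed ip every 12 h for 108 h; retro-orbital challenge with 1 × 10^7 CFU Newman in 100 µL at 12 h. Sacrificed day 5. Kidneys and hearts homogenised in PBS plus 0.1% Triton X-100 and plated on TSA for CFU. n = 13; two-tailed Mann-Whitney.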

For data set [6], the system named is Staphylococcus aureus. In words: Attenuation of Staphylococcus aureus Newman virulence in BALB/c mouse systemic infection model assessed as decrease in bacterial survival in heart at 50 mg/kg, ip administered every 12 hrs for 108 hrs followed by bacterial challenge after first 12 hrs of compound dosing measured 5 days post infection. The data set is classed as functional. In a few lines:
as §1

For data set [7], the system named is Staphylococcus aureus. Put plainly: Attenuation of methicillin-resistant Staphylococcus aureus USA400 MW2 virulence in BALB/c mouse systemic infection model assessed as decrease in bacterial burden in liver at 50 mg/kg, ip administered every 12 hrs for 108 hrs followed by bacterial challenge after first 12 hrs of compound dosing measured 5 days post infection. The data set is classed as functional. An outline of the steps: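 Female BALB/c mice, 6-8 weeks old. Dosed ip every 12 h for 108 h. Challenged with 100 µL at 12 h: 1.6 × 10^8 CFU Mu50 or 4 × 10^7 CFU USA400 MW2. Sacrificed 5 days post-infection. Livers and kidneys homogenised in PBS/0.1% Triton X-100, serially plated on TSA, CFU counted; two-tailed Mann-Whitney.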

Turning to `COc1ccc(/C=C/CN(C)Cc2ccc3c(c2)CCCCC3)cc1.Cl`, the Activity entry with Staphylococcus aureus [1] is “Non-toxic”; in the data set with Staphylococcus aureus [5], 1.17 log10CFU; in the data set on Staphylococcus aureus [6] it was 1.62 log10CFU; in the data set on Staphylococcus aureus [7] it was 3.87 log10CFU. Besides, the survival at 1 µM in the data set with Staphylococcus aureus [2] is 0.83%; with Staphylococcus aureus [3], 0.98%; with Staphylococcus aureus [4], 0.95%.
